Assay type in all cases: functional, cell-based
Test [1] concerns A549. Briefly: Cytotoxicity against human A549 cells after 24 hrs by MTT assay. The note with it: Homo sapiens, A549, 24 h; read-out: IC50. The procedure, abridged:
(§1)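 Cell lines from the Navy Medical College, seeded at 8000 cells/well in 96-well plates. Compounds dissolved in DMSO (stock 10 g/L) and freshly diluted in medium. Dilutions were added in duplicate 24 h after seeding, with incubation continued at 37 °C. Viability read by MTT. IC50 taken as the concentration giving 50% growth inhibition, determined following NCCLS recommendations.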
A general note: Tetrazolium assays rely on reduction of a dye to a coloured formazan, in cell work by metabolically active cells.

The nature of test [2]: Cytotoxicity against human QGY7701 cells after 24 hrs by MTT assay. The note with it: QGY7701, 24 h. Summed up: as §1
For test [3], the system named is HeLa. Briefly: Cytotoxicity against human HeLa cells after 24 hrs by MTT assay. The note with it: Homo sapiens, HeLa, 24 h; read-out: IC50. Summed up:
as §1

For test [4], the system named is SW480. Briefly: Cytotoxicity against human SW480 cells after 24 hrs by MTT assay. The note with it: SW480, 24 h. The procedure, abridged: as §1

For the molecule `C=CC1=C(C(=O)NCc2ccccc2F)C(c2ccc(OC)cc2)OC1` (stereo not given), the IC50 in test [1], in test [2], in test [3] and in test [4] was above 100 µM each time.
On to `C=CC1=C(C(=O)NCC(C)C)C(c2ccc(OC)cc2)OC1` (stereo not given), for which the half-inhibitory concentration (IC50) in test [1], in test [2], in test [3] and in test [4] was above 100 µM each time.
For the molecule `C=CC1=C(C(=O)NCc2ccc(Cl)cc2)C(c2ccc(F)cc2)OC1` (stereo not given), the half-inhibitory concentration (IC50) is above 100 µM in test [1], 36.9 µM in test [2], above 100 µM in test [3] and above 100 µM in test [4].
Turning to `C=CC1=C(C(=O)N2CCN(c3cccc(Cl)c3Cl)CC2)C(c2ccc(OC)cc2)OC1` (stereo not given), the IC50 in test [1] worked out at 8.86 µM; in test [2] it was 4.96 µM; in test [3], 4 µM; in test [4] it was 29.2 µM.
For `C=CC1=C(C(=O)NCCC)C(c2ccc(OC)cc2)OC1` (stereo not given) the same measures were above 100 µM, above 100 µM, 14 µM and above 100 µM.
For `C=CC1=C(C(=O)NCCc2ccccc2F)C(c2ccc(F)cc2)OC1` (stereo not given) the same measures were above 100 µM, 35.1 µM, above 100 µM and above 100 µM.
For `C=CC1=C(C(=O)NCCc2ccc(F)cc2)C(c2ccc(F)cc2)OC1` (stereo not given) the same measures were above 100 µM, 29.7 µM, above 100 µM and 36 µM.
With `C=CC1=C(C(=O)NC2CCCCC2)C(c2ccc(OC)cc2)OC1` (stereo not given), the concentration for half-maximal inhibition (IC50) in test [1] was above 100 µM; in test [2], above 100 µM; in test [3], 24.8 µM; in test [4], above 100 µM.
As for `C=CC1=C(C(=O)O)C(c2ccc(Cl)c(Cl)c2)OC1` (stereo not given), the IC50 was above 100 µM in test [1], above 100 µM in test [2], 10.3 µM in test [3] and above 100 µM in test [4].
`C=CC1=C(C(=O)NCc2ccccc2)C(c2ccc(OC)c(OC)c2)OC1` (stereo not given): the IC50 in test [1], in test [2], in test [3] and in test [4] was above 100 µM each time.
Turning to `C=CC1=C(C(=O)NCCc2cccc(F)c2)C(c2ccc(F)cc2)OC1` (stereo not given), the IC50 in test [1] is above 100 µM; in test [2], 59.8 µM; in test [3] it was above 100 µM; in test [4], above 100 µM.
As for `C=CC1=C(C(=O)NC2CCCCC2)C(c2ccc(OC)c(OC)c2)OC1` (stereo not given), the IC50 in test [1] is above 100 µM; in test [2] it was 7.49 µM; in test [3], 5.54 µM; in test [4] it was 19.1 µM.
For `C=CC1=C(C(=O)NCCC)C(c2ccc(OC)c(OC)c2)OC1` (stereo not given) the same measures were above 100 µM, above 100 µM, above 100 µM and above 100 µM.
For `C=CC1=C(C(=O)NCc2ccc(Cl)cc2)C(c2ccc(OC)cc2)OC1` (stereo not given) the same measures were above 100 µM, above 100 µM, above 100 µM and above 100 µM.
For `C=CC1=C(C(=O)NC(C)(C)C)C(c2ccc(F)cc2)OC1` (stereo not given) the same measures were above 100 µM, above 100 µM, above 100 µM and above 100 µM.
Regarding `C=CC1=C(C(=O)O)C(c2ccc(OC)c(OC)c2)OC1` (stereo not given), the IC50 in test [1] is above 100 µM; in test [2], above 100 µM; in test [3], 18 µM; in test [4], above 100 µM.
`C=CC1=C(C(=O)NCCCCC)C(c2ccc(Cl)c(Cl)c2)OC1` (stereo not given): the IC50 in test [1] is above 100 µM; in test [2] it was above 100 µM; in test [3] it was above 100 µM; in test [4], 27.5 µM.
On to `C=CC1=C(C(=O)N2CCN(c3ccccc3Cl)CC2)C(c2ccc(OC)cc2)OC1` (stereo not given), for which the 50% inhibitory concentration (IC50) in test [1] is 35.3 µM; in test [2] it was above 100 µM; in test [3] it was above 100 µM; in test [4] it was 13.1 µM.
With `C=CC1=C(C(=O)Nc2ccccc2OC)C(c2ccc(F)cc2)OC1` (stereo not given), the IC50 in test [1] is above 100 µM; in test [2] it was 52.8 µM; in test [3], above 100 µM; in test [4] it was above 100 µM.
For the molecule `C=CC1=C(C(=O)NCc2ccc(C)cc2)C(c2ccc(OC)c(OC)c2)OC1` (stereo not given), the IC50 in test [1] was above 100 µM; in test [2] it was 69.1 µM; in test [3], above 100 µM; in test [4], above 100 µM.

The IC50 is the concentration at which inhibition is half-maximal.

Source of the values: ChEMBL document CHEMBL1932981, “Synthesis of novel 2, 5-dihydrofuran derivatives and evaluation of their anticancer activity” (Eur J Med Chem, 2012).
